Results on eight molecules are retold here after ChEMBL document CHEMBL1150811, “New modified eremophilanes from the roots of Psacalium radulifolium” (J Nat Prod, 2001).

The MIC is the least concentration at which growth counts as inhibited.

In brackets after ≈: the same amount, converted by molar mass. Some results are limits rather than exact numbers.

One data set concerns Escherichia coli. The data set can be described thus: Antimicrobial activity against Escherichia coli ATCC 8937. The data set is classed as functional. Put shortly:
(§1)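 Agar dilution: each natural product suspended in 10% DMSO and added at various concentrations to melted agar in Petri dishes; plates incubated 24 h at 37 °C; gentamicin and nystatin as reference standards; run in duplicate.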

In another data set the test system is Pseudomonas aeruginosa. The data set can be described thus: Antimicrobial activity against Pseudomonas aeruginosa ATCC 27853. It is filed as functional. The method, boiled down: as §1
A further data set concerns Proteus mirabilis. The data set can be described thus: Antimicrobial activity against Proteus mirabilis ATCC 12453. It is filed as functional. The method, boiled down: as §1
The subject of the next data set is Candida albicans. In words: Antimicrobial activity against Candida albicans ATCC 10231. It is filed as functional. The method, boiled down: as §1
For another data set, the system named is Artemia salina. The data set can be described thus: Toxicity against Artemia salina. The settings on record: in vivo. It is filed as organism-based.
The test system of a further data set is Staphylococcus aureus. In words: Antimicrobial activity against Staphylococcus aureus ATCC 6358.

For the molecule `COc1c2c(c(C)c3c(C)coc13)[C@@H](C)CC=C2`, the MIC is over 400 µg/mL in the data set on Escherichia coli; over 400 µg/mL with Pseudomonas aeruginosa; over 400 µg/mL with Proteus mirabilis; over 400 µg/mL in the data set on Candida albicans; 400 µg/mL (≈ 1650 µM) against Staphylococcus aureus. The molecule also returned an LD50 with Artemia salina of over 1000 ppm.
Consider `C[C@H]1CCCc2c(O)c(O)c3c(c21)COC(=O)C3(C)O` (mixture of isomers), for which the MIC was over 400 µg/mL in the data set on Escherichia coli, over 400 µg/mL in the data set on Pseudomonas aeruginosa, over 400 µg/mL in the data set on Candida albicans and 200 µg/mL against Staphylococcus aureus. Moreover, in the data set with Artemia salina, the LD50 is reported as 230 ppm.
`Cc1coc2c1C(C)(O)C1=C(CCC[C@@H]1C)C2=O` (mixture of isomers) [cacalone/epi-cacalone]: the MIC against Escherichia coli was over 1000 µg/mL; in the data set on Pseudomonas aeruginosa it was over 1000 µg/mL; in the data set with Proteus mirabilis it was over 1000 µg/mL; with Candida albicans, over 1000 µg/mL; against Staphylococcus aureus it was 250 µg/mL. Besides, the LD50 with Artemia salina turned out to be 269 ppm.
As for `Cc1coc2c(O)c3c(c(Cc4oc5c(O)c6c(c(C)c5c4C)[C@@H](C)CCC6)c12)[C@@H](C)CCC3` [ADENOSTIN A], the minimum inhibitory concentration (MIC) in the data set with Escherichia coli is over 400 µg/mL; against Pseudomonas aeruginosa, over 400 µg/mL; against Candida albicans, over 400 µg/mL; against Staphylococcus aureus it was 50 µg/mL (≈ 109 µM). In the data set on Artemia salina, this molecule showed an LD50 of 230 ppm.
For the molecule `Cc1coc2c(O)c3c(c(C)c12)[C@@H](C)CCC3` [CACALOL], the MIC against Escherichia coli is 25 µg/mL (≈ 109 µM); in the data set on Pseudomonas aeruginosa, over 400 µg/mL; in the data set with Proteus mirabilis, 12 µg/mL (≈ 52.1 µM); against Candida albicans, 12 µg/mL (≈ 52.1 µM); in the data set on Staphylococcus aureus, 12 µg/mL (≈ 52.1 µM). In addition, in the data set with Artemia salina, the LD50 stood at 12 ppm.
Regarding `CC(=O)O[C@@H]1c2c(C)coc2C(=O)C2=CCC[C@H](C)[C@]21C` [DECOMPOSTIN], the MIC with Escherichia coli, against Pseudomonas aeruginosa, with Proteus mirabilis, in the data set with Candida albicans and against Staphylococcus aureus was over 400 µg/mL in each case. In the data set on Artemia salina, this molecule registered an LD50 of over 1000 ppm.
For the molecule `C/C=C\C(=O)O[C@@H]1c2c(C)coc2C(=O)C2=CCC[C@H](C)[C@]21C` [NEOADENOSTYLONE], the MIC with Escherichia coli, with Pseudomonas aeruginosa, in the data set with Candida albicans and against Staphylococcus aureus was over 400 µg/mL in each case. In the data set on Artemia salina, this molecule registered an LD50 of 21.7 ppm.
As for `COc1c2c(c(C)c3c1OC(=O)[C@@]3(C)O)[C@@H](C)CCC2` [RADULIFOLIN B], the minimal inhibitory concentration (MIC) in the data set on Escherichia coli was over 400 µg/mL; with Pseudomonas aeruginosa it was over 400 µg/mL; against Candida albicans, over 400 µg/mL; in the data set on Staphylococcus aureus, 100 µg/mL (≈ 362 µM). In addition, in the data set with Artemia salina, the LD50 came to 52.5 ppm.
